Results: ChEMBL document CHEMBL1949620, “Cyclolinopeptide derivatives modify methotrexate-induced suppression of the humoral immune response in mice” (Eur J Med Chem, 2011)
Activity calls are given as the source filed them. The rule behind the calls is not given here. Peptide text beside a SMILES is read from it.

Assays:
Assay type in all cases: functional, cell-based
Splenocyte [1] = experiment: Immunoregulatory activity against methotrexate-induced decrease of humoral immune response in SRBC primed BALB/c mouse splenocytes assessed as increase of antibody forming cells at 10 ug/ml after 4 days
Summary of the method: (§1)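 Female BALB/c mice, 12 weeks old, primed i.p. with 0.2 ml of 1% SRBC. Splenocytes taken 4 days later and cultured at 5×10⁶/ml in RPMI 1640 with 10% FCS, glutamine, pyruvate, 2-mercaptoethanol and antibiotics, plus 0.05 ml of 0.005% SRBC. Peptides (in Cremophor/ethanol, diluted in RPMI) added at culture start; MTX (0.25, 0.5 or 1.0 mM) added at 24 h. After 4 days, AFC counted by agar-gel local haemolysis; Student's t-test.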

Splenocyte [2] = experiment: Immunoregulatory activity against methotrexate-induced decrease of humoral immune response in SRBC primed BALB/c mouse splenocytes assessed as increase of antibody forming cells at 1 ug/ml after 4 days; summary of the method: as §1
Splenocyte [3] = experiment: Immunostimulatory activity in SRBC primed BALB/c mouse splenocytes assessed as humoral immune response by measuring inhibition of antibody forming cells at 10 ug/ml after 4 days
Summary of the method: (§2)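 Splenocytes from female BALB/c mice (12 weeks old) primed i.p. with 0.2 ml of 1% SRBC and harvested after 4 days. Cells cultured at 5×10⁶/ml in RPMI 1640 with 10% FCS and supplements, with 0.05 ml of 0.005% SRBC antigen. Peptide (Cremophor/ethanol stock diluted in RPMI) added at initiation, no MTX. Antibody-forming cells counted by local haemolysis in agar after 4 days; Student's t-test.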

Splenocyte [4] = experiment: Immunostimulatory activity in SRBC primed BALB/c mouse splenocytes assessed as humoral immune response by measuring increase of antibody forming cells at 0.25 to 1 mM after 4 days; conditions: 1 to 10 ug/ml, in the assay text read “at 1 to 10 ug/ml” for “at 0.25 to 1 mM”; summary of the method: as §1
Splenocyte [5] = experiment: Immunoregulatory activity against methotrexate-induced decrease of humoral immune response in SRBC primed BALB/c mouse splenocytes assessed as increase of antibody forming cells at […] after 4 days; summary of the method: as §1
Splenocyte [6] = experiment: Immunostimulatory activity in SRBC primed BALB/c mouse splenocytes assessed as humoral immune response by measuring increase of antibody forming cells after 4 days; summary of the method: as §2
Splenocyte [7] = experiment: Immunostimulatory activity in SRBC primed BALB/c mouse splenocytes assessed as humoral immune response by measuring increase of antibody forming cells at 1 ug/ml after 4 days; summary of the method: as §2
Splenocyte [8] = experiment: Immunoregulatory activity against methotrexate-induced decrease of humoral immune response in SRBC primed BALB/c mouse splenocytes assessed as increase of antibody forming cells at 0.1 ug/ml after 4 days; summary of the method: as §1

CC[C@H](C)[C@@H]1NC(=O)[C@H](CC(C)C)NC(=O)[C@@H](Cc2ccccc2)N2CCN(C(=O)[C@@H]3CCCN3C(=O)[C@@H]3CCCN3C(=O)[C@H](C(C)C)NC(=O)[C@H](CC(C)C)NC(=O)[C@H]([C@@H](C)CC)NC1=O)[C@H](Cc1ccccc1)C2=O was tested, and the “increase of antibody forming cells” value (Splenocyte [1]) was “Active” and the inhibition (Splenocyte [2]) was “Active”.
For CC[C@H](C)[C@@H]1NC(=O)[C@H](CC(C)C)NC(=O)[C@H](Cc2ccccc2)N2CCN(C(=O)[C@@H]3CCCN3C(=O)[C@@H]3CCCN3C(=O)[C@H](C(C)C)NC(=O)[C@H](CC(C)C)NC(=O)[C@H]([C@@H](C)CC)NC1=O)[C@@H](Cc1ccccc1)C2=O, the inhibition (Splenocyte [3]) was “Active” and the “increase of antibody forming cells” value (Splenocyte [1]) was “Active”.
In the case of CC[C@H](C)[C@H](NC(=O)[C@@H](NC(=O)[C@H](CC(C)C)NC(=O)[C@@H](Cc1ccccc1)N1CCN(C(=O)[C@@H]2CCCN2C(=O)[C@@H]2CCCN2C(=O)[C@@H](NC(=O)[C@@H](N)CC(C)C)C(C)C)[C@H](Cc2ccccc2)C1=O)[C@@H](C)CC)C(=O)O, the “increase of antibody forming cells” value (Splenocyte [1]) is reported as “Active” and the Activity (Splenocyte [4]) is reported as “Active”.
In the case of CC[C@H](C)[C@H](NC(=O)[C@@H](NC(=O)[C@H](CC(C)C)NC(=O)[C@H](Cc1ccccc1)N1CCN(C(=O)[C@@H]2CCCN2C(=O)[C@@H]2CCCN2C(=O)[C@@H](NC(=O)[C@@H](N)CC(C)C)C(C)C)[C@@H](Cc2ccccc2)C1=O)[C@@H](C)CC)C(=O)O, the Activity (Splenocyte [4]) is reported as “inactive” and the inhibition (Splenocyte [5]) is reported as “Active”.
In the case of CC[C@H](C)[C@@H]1NC(=O)[C@H](CC(C)C)NC(=O)[C@H](Cc2ccccc2)NC(=O)[C@H](Cc2ccccc2)NC(=O)[C@@H]2CCCN2C(=O)[C@@H]2CCCN2C(=O)[C@H](C(C)C)NC(=O)[C@H](CC(C)C)NC(=O)[C@H]([C@@H](C)CC)NC1=O (cyclo(FFLIILVPP)), the Activity (Splenocyte [6]) is reported as “Dose-dependent effect”, the Activity (Splenocyte [7]) is reported as “inactive” and the inhibition (Splenocyte [3]) is reported as “Active”. The inhibition (Splenocyte [8]) was “Active”, the “increase of antibody forming cells” value (Splenocyte [1]) was “Active” and the inhibition (Splenocyte [2]) was “Active”.
With H-LVPPFFLII-OH the “increase of antibody forming cells” value (Splenocyte [1]) was “Active” and the Activity (Splenocyte [4]) was “inactive”.
